The results in this text go back to ChEMBL document CHEMBL1123129, “Hypolipidemic activity of indan-1,3-dione derivatives in rodents” (J Med Chem, 1985).

Series [1] deals with T1, ATP-citrate synthase (Mus musculus) (UniProt Q91V92).
T1 sequence (whole entry): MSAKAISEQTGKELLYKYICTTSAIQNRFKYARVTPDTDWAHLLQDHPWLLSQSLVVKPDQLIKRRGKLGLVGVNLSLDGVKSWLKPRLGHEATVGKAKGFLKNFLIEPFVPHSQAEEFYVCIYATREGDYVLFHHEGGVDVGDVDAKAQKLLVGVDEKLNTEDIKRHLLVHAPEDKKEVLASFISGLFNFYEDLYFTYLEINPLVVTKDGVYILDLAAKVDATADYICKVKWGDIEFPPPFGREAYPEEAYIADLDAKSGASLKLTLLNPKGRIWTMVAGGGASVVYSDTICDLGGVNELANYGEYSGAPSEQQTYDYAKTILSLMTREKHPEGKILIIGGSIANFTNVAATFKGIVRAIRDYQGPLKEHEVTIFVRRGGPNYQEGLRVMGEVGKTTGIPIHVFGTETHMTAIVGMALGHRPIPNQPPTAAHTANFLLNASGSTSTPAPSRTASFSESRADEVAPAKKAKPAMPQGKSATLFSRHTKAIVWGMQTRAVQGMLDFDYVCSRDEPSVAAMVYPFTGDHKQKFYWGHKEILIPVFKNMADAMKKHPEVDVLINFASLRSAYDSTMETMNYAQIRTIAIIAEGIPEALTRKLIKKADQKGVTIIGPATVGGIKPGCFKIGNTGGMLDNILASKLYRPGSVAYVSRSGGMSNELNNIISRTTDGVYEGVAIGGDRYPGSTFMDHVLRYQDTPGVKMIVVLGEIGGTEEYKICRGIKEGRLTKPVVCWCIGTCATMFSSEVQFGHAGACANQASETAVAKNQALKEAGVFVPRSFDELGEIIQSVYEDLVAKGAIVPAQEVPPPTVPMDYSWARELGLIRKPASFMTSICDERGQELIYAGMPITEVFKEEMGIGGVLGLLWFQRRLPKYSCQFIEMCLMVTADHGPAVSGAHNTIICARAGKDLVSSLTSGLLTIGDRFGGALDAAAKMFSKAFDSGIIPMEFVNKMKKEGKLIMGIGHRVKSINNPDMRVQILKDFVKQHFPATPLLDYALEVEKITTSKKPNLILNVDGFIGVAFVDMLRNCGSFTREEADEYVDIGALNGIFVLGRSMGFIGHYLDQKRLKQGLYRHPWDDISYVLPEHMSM
Briefly: In Vitro evaluation for the CF1 liver enzyme activity on ATP-dependent citrate exchange at concentration 50 uM. In a few lines: (§1)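 Liver was taken from CF1 male mice and made into 10% homogenates, which were incubated with test compound at 50, 100 or 200 µM. Each enzyme was assayed by its literature method, and protein was measured by Lowry. N = 6. Activity is expressed as % of untreated control ± SD.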

In series [2] the target is T1, ATP-citrate synthase (Mus musculus). Briefly: In Vivo effect for the hypolipidemic activity on ATP-Citrate Lyase in CF1 mice after 16 days of oral administration at a dose of 10 mg/kg. Type of series: organism-based. On the set-up: dose 10 mg/kg. In a few lines: (§2)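 CF1 male mice are dosed orally at 10–60 mg/kg per day for 16 days, with 1% CMC as the control vehicle. Liver is homogenized at 10% in 0.25 M sucrose + 0.001 M EDTA, pH 7.2. Enzymes are assayed by literature methods, with Lowry protein. Activity is given as % of control (X ± SD, N = 6), with p from Student's t test.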

For series [3], the target named is Cholesterol 7-alpha-hydroxylase (Cytochrome P450 7A1) (Mus musculus, UniProt Q64505). In words: In vivo effect on Cholesterol 7-alpha-hydroxylase activity in CF1 mice after 16 days at 40 mg/kg oral dose. The settings on record: read-out: Control. On the set-up: dose 40 mg/kg, route oral. The format is functional, organism-based. In a few lines:
as §2

For series [4], the system named is Mus musculus. Briefly: In Vivo effect for the hypolipidemic activity on Acetyl-CoA carboxylase in CF1 mice after 16 days administered orally at a dose of 10 mg/kg. Type of series: functional. The settings on record: route oral. In a few lines:
as §2

Series [5] deals with Acetyl-coenzyme A synthetase, cytoplasmic (Mus musculus) (UniProt Q9QXG4). In words: In Vivo effect for the hypolipidemic activity on Acetyl-coenzyme A synthetase in CF1 mice after 16 days of oral administration at a dose of 60 mg/kg. Type of series: functional, organism-based. The arrangement: dose 60 mg/kg. In a few lines: as §2
Series [6] concerns the target T2, Sterol O-acyltransferase 1 (Mus musculus) (UniProt Q61263).
T2 sequence (whole entry): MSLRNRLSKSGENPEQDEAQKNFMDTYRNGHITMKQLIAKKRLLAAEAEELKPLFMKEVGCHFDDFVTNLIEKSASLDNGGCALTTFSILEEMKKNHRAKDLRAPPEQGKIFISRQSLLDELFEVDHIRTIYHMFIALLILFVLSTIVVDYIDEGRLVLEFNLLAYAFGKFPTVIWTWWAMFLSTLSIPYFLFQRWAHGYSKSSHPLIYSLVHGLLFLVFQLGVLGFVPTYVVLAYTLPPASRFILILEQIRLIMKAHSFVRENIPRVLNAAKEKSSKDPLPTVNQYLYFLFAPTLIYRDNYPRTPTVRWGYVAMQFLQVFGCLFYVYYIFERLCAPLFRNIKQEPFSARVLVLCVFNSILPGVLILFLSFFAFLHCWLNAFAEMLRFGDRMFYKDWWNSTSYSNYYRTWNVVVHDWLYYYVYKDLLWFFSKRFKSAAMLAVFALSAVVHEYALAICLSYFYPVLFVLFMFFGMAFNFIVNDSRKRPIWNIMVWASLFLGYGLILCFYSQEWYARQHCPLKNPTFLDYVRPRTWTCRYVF
Briefly: In Vitro evaluation for the CF1 liver enzyme activity on Acyl cholesterol acyltransferase at concentration 200 uM. The format is functional, tissue-based. In a few lines:
as §1

Series [7] deals with Rattus norvegicus. Briefly: Compound was evaluated for the hypolipidemic activity at 20 mg/kg per day orally for 14 days on neutral lipids content in rat small intestine. Type of series: functional. The settings on record: route oral. In short, it runs like this:
(§3)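 Male Sprague–Dawley rats were dosed orally for 14 days. Liver, small intestine and a 24-h fecal collection were lipid-extracted. Extracts were assayed for cholesterol (modified Liebermann–Burchard), triglyceride (enzymatic kit), neutral lipids, phospholipids and protein. Values are % of 1% CMC vehicle control, mean ± SD, N = 6.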

Series [8] relates to Rattus norvegicus. In words: Compound was evaluated for the hypolipidemic activity at 20 mg/kg per day orally for 14 days on phospholipids content in rat LDL. The settings on record: route oral. Type of series: functional. In short, it runs like this:
(§4)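 Male Sprague–Dawley rats (~300 g) were dosed orally each day. Blood was drawn from the abdominal vein. Lipoprotein fractions (chylomicron, VLDL, LDL, HDL) were separated by the Hatch–Lees and Havel methods. Each fraction was assayed for cholesterol, triglyceride (enzymatic kit), neutral lipids, phospholipids and Lowry protein. Values are % of 1% CMC vehicle control, N = 6.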

For series [9], the system named is Rattus norvegicus. Briefly: Compound was evaluated for the hypolipidemic activity at 20 mg/kg per day orally for 14 days on protein content in rat VLDL. Type of series: functional. The settings on record: route oral. In a few lines: as §4
Series [10] relates to Rattus norvegicus. Briefly: Compound was evaluated for the hypolipidemic activity at 20 mg/kg per day orally for 14 days on protein content in rat lipoprotein chylomicron. The settings on record: route oral. Type of series: functional. In short, it runs like this: as §4
In series [11] the test system is Rattus norvegicus. In words: Compound was evaluated for the hypolipidemic activity at 20 mg/kg per day orally for 14 days on lipid content in rat liver. The format is functional. The settings on record: route oral. In a few lines: as §3
Series [12] concerns Rattus norvegicus. Briefly: Compound was evaluated for the hypolipidemic activity at 20 mg/kg per day orally for 14 days on triglycerides content in rat HDL. Type of series: functional. The settings on record: route oral. In a few lines: as §4
Series [13] concerns Rattus norvegicus. Briefly: Compound was evaluated for the hypolipidemic activity at 20 mg/kg per day orally for 14 days on triglycerides content in rat LDL. The settings on record: route oral. Type of series: functional. In a few lines: as §4
The subject of series [14] is Rattus norvegicus. In words: Compound was evaluated for the hypolipidemic activity at 20 mg/kg per day orally for 14 days on protein content in rat feces. The settings on record: route oral. The format is functional. In a few lines: as §3

Cholesterol 7-alpha-hydroxylase (Cytochrome P450 7A1), sequence (Q64505 whole entry): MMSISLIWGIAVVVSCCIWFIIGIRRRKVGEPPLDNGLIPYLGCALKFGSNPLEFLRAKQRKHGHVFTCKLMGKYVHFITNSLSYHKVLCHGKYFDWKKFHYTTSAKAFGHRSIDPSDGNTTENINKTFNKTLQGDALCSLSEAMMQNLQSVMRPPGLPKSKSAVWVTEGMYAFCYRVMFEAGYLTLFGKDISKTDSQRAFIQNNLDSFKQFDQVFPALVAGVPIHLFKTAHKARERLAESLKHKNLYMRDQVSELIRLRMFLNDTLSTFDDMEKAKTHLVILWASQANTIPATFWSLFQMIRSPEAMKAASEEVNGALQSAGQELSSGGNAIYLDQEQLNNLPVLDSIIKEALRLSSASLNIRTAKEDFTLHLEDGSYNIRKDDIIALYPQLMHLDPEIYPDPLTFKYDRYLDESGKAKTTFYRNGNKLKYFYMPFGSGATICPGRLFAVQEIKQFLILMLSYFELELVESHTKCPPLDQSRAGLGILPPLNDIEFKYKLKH
Acetyl-coenzyme A synthetase, cytoplasmic (Mus musculus), sequence (Q9QXG4 whole entry): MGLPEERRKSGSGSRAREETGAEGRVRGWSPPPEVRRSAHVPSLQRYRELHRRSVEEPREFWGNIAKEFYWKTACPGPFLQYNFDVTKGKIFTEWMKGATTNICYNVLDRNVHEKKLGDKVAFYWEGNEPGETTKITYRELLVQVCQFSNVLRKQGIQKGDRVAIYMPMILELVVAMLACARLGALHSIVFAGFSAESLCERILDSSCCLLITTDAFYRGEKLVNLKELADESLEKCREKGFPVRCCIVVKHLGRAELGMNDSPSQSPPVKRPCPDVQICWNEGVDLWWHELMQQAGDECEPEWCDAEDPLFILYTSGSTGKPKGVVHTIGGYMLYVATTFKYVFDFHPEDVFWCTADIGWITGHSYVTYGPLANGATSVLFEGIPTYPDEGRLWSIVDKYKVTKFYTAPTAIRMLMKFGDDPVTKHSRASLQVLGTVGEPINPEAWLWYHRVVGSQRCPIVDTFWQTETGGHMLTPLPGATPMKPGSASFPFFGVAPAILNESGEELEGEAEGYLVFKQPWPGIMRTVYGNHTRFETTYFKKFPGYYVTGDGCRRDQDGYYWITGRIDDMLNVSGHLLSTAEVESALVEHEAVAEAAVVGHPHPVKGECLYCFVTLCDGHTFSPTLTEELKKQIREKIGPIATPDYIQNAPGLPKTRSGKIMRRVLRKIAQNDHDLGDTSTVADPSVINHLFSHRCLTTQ

Take `COc1ccc(C2C(=O)c3ccccc3C2=O)cc1` [ANISINDIONE]: the Control turned out to be 72% in series [1]; 70% in series [2]; 89% in series [4]; 99% in [5]; 60% in [6]; 95% in series [7]. Besides, the Control was found to be 204% in series [8]; 106% in series [9]; 118% in series [10]; 98% in series [11]; 59% in series [12]; 40% in series [13]. This compound returned a Control in [14] of 99%. The activity at 384 h in series [3] was found to be 55%.
